Assay results from ChEMBL document CHEMBL2046346, “Discovery of phenylpropanoic acid derivatives containing polar functionalities as potent and orally bioavailable G protein-coupled receptor 40 agonists for the treatment of type 2 diabetes” (J Med Chem, 2012).
pEC50, pKi: −log10 of the molar value. The source made the active and inactive calls. The rule behind the calls is not given here.

Experiments:
[1] = Metabolic stability in human hepatic microsomes; format: ADME; conditions: liver microsomes, read-out: Stability
[2] = molecular target: Free fatty acid receptor 1 (Rattus norvegicus, UniProt Q8K3T4); experiment: Displacement of 3-[4-({2',6'-dimethyl-6-[(4-[3H])phenylmethoxy]biphenyl-3-yl}methoxy)phenyl] propanoic acid from rat GPR40 receptor expressed in CHO cell membrane after 90 mins by liquid scintillation counting in the presence of 0.2% BSA; format: cell membranes
Free fatty acid receptor 1 (Rattus norvegicus, UniProt Q8K3T4), sequence (Q8K3T4 whole entry): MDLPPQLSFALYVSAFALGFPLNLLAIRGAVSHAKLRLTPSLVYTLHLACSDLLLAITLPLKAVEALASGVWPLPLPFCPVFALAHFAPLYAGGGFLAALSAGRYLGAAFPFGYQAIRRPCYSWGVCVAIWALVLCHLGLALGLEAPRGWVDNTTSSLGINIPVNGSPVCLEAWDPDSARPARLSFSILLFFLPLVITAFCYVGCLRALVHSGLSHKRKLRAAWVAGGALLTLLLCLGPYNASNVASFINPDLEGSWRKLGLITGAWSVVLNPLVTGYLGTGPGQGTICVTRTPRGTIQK
How it was run: (§1)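 Membranes from CHO lines stably expressing human or rat GPR40, buffer 25 mmol/L Tris-HCl pH 7.5, 5 mmol/L EDTA, protease inhibitors, 0.05% CHAPS, 0.2% fatty-acid-free BSA. Tritiated ligand at 2 or 6 nmol/L with graded test compound, 90 min room temperature, GF/C filtration, scintillation counting. Nonspecific binding: 10 μmol/L unlabeled ligand. IC50 by nonlinear regression, Ki = IC50/(1+[L]/Kd).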

[3] = molecular target: T1, Free fatty acid receptor 1 (Homo sapiens, UniProt O14842); experiment: Agonist activity at human GPR40 receptor expressed in CHO cells assessed as increase in intracellular calcium level for 90 secs by FLIPR assay in the presence of 0.1% BSA; format: functional, cell-based
T1 sequence (O14842 whole entry): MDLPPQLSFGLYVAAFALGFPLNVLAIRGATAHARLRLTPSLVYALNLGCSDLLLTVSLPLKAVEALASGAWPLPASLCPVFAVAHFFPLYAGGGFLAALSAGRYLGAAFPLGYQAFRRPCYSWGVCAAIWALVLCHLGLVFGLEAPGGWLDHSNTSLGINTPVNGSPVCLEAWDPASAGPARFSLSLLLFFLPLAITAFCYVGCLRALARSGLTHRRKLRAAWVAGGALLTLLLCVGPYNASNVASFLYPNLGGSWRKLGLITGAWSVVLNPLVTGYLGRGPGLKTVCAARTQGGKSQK
How it was run: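 CHO dhfr cells stably expressing human GPR40 plated overnight, loaded 60 min at 37 °C with Fluo 4 AM (2.5 μg/mL), 2.5 mmol/L probenecid, 0.1% fatty acid-free BSA. Ca2+ rise after compound addition read 90 s; response scaled between vehicle (0%) and 10 μM γ-linolenic acid (100%).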

[4] = molecular target: T1, Free fatty acid receptor 1; experiment: Displacement of 3-[4-({2',6'-dimethyl-6-[(4-[3H])phenylmethoxy]biphenyl-3-yl}methoxy)phenyl] propanoic acid from human GPR40 receptor expressed in CHO cell membrane after 90 mins by liquid scintillation counting in the presence of 0.2% BSA; format: cell membranes; how it was run: as §1
[5] = Lipophilicity, log D of the compound by RP-HPLC analysis; format: physicochemical
[6] = Cytotoxicity against human HepG2 cells assessed as intracellular ATP level at 30 uM after 24 hrs by ATPlite assay relative to control; format: cell-based; conditions: read-out: Activity
How it was run: (§2)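 HepG2 cells seeded 2 × 10^4/well, treated 1 day in DMEM with 0.5% FBS, 2 mM L-glutamine, 1 mM pyruvate. ATP measured by ATPlite luminescence; % of 1% DMSO control (RLU ratio ×100), n = 3.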

HepG2 [7] = experiment: Induction of apoptosis in human HepG2 cells assessed as caspase 3/7 activity at 10 uM after 24 hrs by caspase Glo assay relative to staurosporine; format: cell-based; conditions: hepg2, 24 h
How it was run: (§3)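 HepG2 cells seeded 2 × 10^4/well, treated 1 day in DMEM with 0.5% FBS, 2 mM L-glutamine, 1 mM pyruvate. Caspase-Glo 3/7 luminescence; activity = (compound − 1% DMSO)/(30 μM staurosporine − 1% DMSO) ×100, n = 3.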

HepG2 [8] = experiment: Induction of apoptosis in human HepG2 cells assessed as caspase 3/7 activity at 30 uM after 24 hrs by caspase Glo assay relative to staurosporine; format: cell-based; conditions: hepg2, 24 h; how it was run: as §3
[9] = Cytotoxicity against human HepG2 cells assessed as intracellular ATP level at 10 uM after 24 hrs by ATPlite assay relative to control; format: cell-based; conditions: read-out: Activity; how it was run: as §2
Rattus norvegicus [10] = species: Rattus norvegicus; experiment: Insulinotropic activity in rat INS1(833/15) cells assessed as increase in insulin secretion at 1 uM after 2 hrs by competitive enzyme immunoassay in the presence of 4 mM glucose; format: functional, cell-based
How it was run: (§4)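 INS-1 833/15 cells seeded on poly-L-lysine, cultured 2 days, preincubated in KRBH (0.2% FFA-free BSA) with 1 mM glucose, then 2 h in KRBH at 1–16 mM glucose with or without compound (DMSO vehicle). Secreted insulin by EIA; expressed as fold over 1 mM glucose alone, mean ± SD (n = 3–6).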

Rattus norvegicus [11] = species: Rattus norvegicus; experiment: Insulinotropic activity in rat INS1(833/15) cells assessed as increase in insulin secretion at 1 uM after 2 hrs by competitive enzyme immunoassay in the presence of 1 mM glucose; format: functional, cell-based; how it was run: as §4
Rattus norvegicus [12] = species: Rattus norvegicus; experiment: Insulinotropic activity in rat INS1(833/15) cells assessed as increase in insulin secretion after 2 hrs by competitive enzyme immunoassay in the presence of 11 mM glucose; format: functional, cell-based; how it was run: as §4
Rattus norvegicus [13] = species: Rattus norvegicus; experiment: Insulinotropic activity in rat INS1(833/15) cells assessed as increase in insulin secretion at >0.1 uM after 2 hrs by competitive enzyme immunoassay in the presence of 11 mM glucose; format: functional, cell-based; how it was run: as §4
Rattus norvegicus [14] = species: Rattus norvegicus; experiment: Insulinotropic activity in rat INS1(833/15) cells assessed as increase in insulin secretion at 1 uM after 2 hrs by competitive enzyme immunoassay in the presence of >6 mM glucose; format: functional, cell-based; how it was run: as §4
Rattus norvegicus [15] = species: Rattus norvegicus; experiment: Insulinotropic activity in rat INS1(833/15) cells assessed as increase in insulin secretion at 1 uM after 2 hrs by competitive enzyme immunoassay in the presence of 16 mM glucose; format: functional, cell-based; how it was run: as §4
Rattus norvegicus [16] = experiment: Induction of hypoglycemia in fasted Sprague-Dawley rat assessed as increase in insulin secretion level at 30 mg/kg, po after 30 mins; format: organism-based; parameters: dose 30 mg/kg, route oral; conditions: in vivo, 0.5 h
How it was run: (§5)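 Eight-week-old male SD rats fasted overnight, grouped by body weight (n = 6), single oral dose in 0.5% methylcellulose vehicle; tail-vein blood before and 0.5, 1, 2, 3 h after dosing; plasma glucose by analyzer, insulin by ELISA; mean ± SD.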

Rattus norvegicus [17] = species: Rattus norvegicus; experiment: Insulinotropic activity in rat INS1(833/15) cells assessed as increase in insulin secretion at 30 uM after 2 hrs by competitive enzyme immunoassay in the presence of 16 mM glucose; format: functional, cell-based; how it was run: as §4
Rattus norvegicus [18] = species: Rattus norvegicus; experiment: Insulinotropic activity in rat INS1(833/15) cells assessed as increase in insulin secretion at 30 uM after 2 hrs by competitive enzyme immunoassay in the presence of low concentration of glucose; format: functional, cell-based; how it was run: as §4
Rattus norvegicus [19] = species: Rattus norvegicus; experiment: Insulinotropic activity in rat INS1(833/15) cells assessed as increase in insulin secretion at 30 uM after 2 hrs by competitive enzyme immunoassay in the presence of 11 mM glucose; format: functional, cell-based; how it was run: as §4
Rattus norvegicus [20] = experiment: Induction of hypoglycemia in fasted Sprague-Dawley rat assessed as decrease in plasma glucose level below normal fasting level at 10 mg/kg, po; format: organism-based; parameters: dose 10 mg/kg, route oral; conditions: in vivo; how it was run: as §5
[21] = Metabolic stability in rat hepatic microsomes; format: ADME; conditions: liver microsomes, read-out: Stability
Rattus norvegicus [22] = species: Rattus norvegicus; experiment: Insulinotropic activity in rat INS1(833/15) cells assessed as increase in insulin secretion at 10 uM after 2 hrs by competitive enzyme immunoassay in the presence of 16 mM glucose; format: functional, cell-based; how it was run: as §4
Rattus norvegicus [23] = species: Rattus norvegicus; experiment: Insulinotropic activity in rat INS1(833/15) cells assessed as increase in insulin secretion at 10 uM after 2 hrs by competitive enzyme immunoassay in the presence of 11 mM glucose; format: functional, cell-based; how it was run: as §4
Rattus norvegicus [24] = species: Rattus norvegicus; experiment: Insulinotropic activity in rat INS1(833/15) cells assessed as increase in insulin secretion at 10 uM after 2 hrs by competitive enzyme immunoassay in the presence of low concentration of glucose; format: functional, cell-based; how it was run: as §4

Row | microsomal CLint [1] [µL/min/mg] | pKi [2] | pEC50 [3] | pKi [4] | logD [5] | Structure (SMILES) | viability at 24 h, 30 µM [6] [%] | Activity (HepG2 [7]) [%] | Activity (HepG2 [8]) [%] | viability at 24 h, 10 µM [9] [%] | other results
1 | 8 | 8.35 | 8.35 | 7.92 | 4.14 | CCOCCOc1cc(C)c(-c2cccc(COc3ccc(CCC(=O)O)c(F)c3)c2)c(C)c1 |  |  |  |  | 
2 |  | 8.25 | 7.82 | 7.80 | 4.61 | Cc1cc(OCC2CC2)cc(C)c1-c1cccc(COc2ccc(CCC(=O)O)cc2)c1 |  |  |  |  | 
3 |  | 7.06 | 7.70 | 7.33 | 3.38 | COc1ccc(COc2ccc(CCC(=O)O)cc2)cc1-c1c(C)cccc1C |  |  |  |  | 
4 |  | 8.21 | 7.59 | 7.74 | 3.49 | CCOCCOc1cc(C)c(-c2cccc(CNc3ccc(CCC(=O)O)c(F)c3)c2)c(C)c1.Cl | 48.5 | 5.3 | 1.2 | 9.9 | 
5 | 3 | 8.19 | 7.60 | 7.80 | 3.06 | Cc1cc(OC2CCS(=O)(=O)CC2)cc(C)c1-c1cccc(COc2ccc(CCC(=O)O)c(F)c2)c1 | 38 | -0.5 | 28.9 | 79.8 | Activity (Rattus norvegicus [10]): inactive; Activity (Rattus norvegicus [11]): inactive; Activity (Rattus norvegicus [12]): Dose-dependent effect; Activity (Rattus norvegicus [13]): Active; Activity (Rattus norvegicus [14]): Active; Activity (Rattus norvegicus [15]): Active
6 |  | 8.09 | 7.82 | 7.72 | 2.78 | Cc1cc(OCC2(O)CCS(=O)(=O)CC2)cc(C)c1-c1cccc(COc2ccc(CCC(=O)O)c(F)c2)c1 | 61.5 | -0.2 | 2.8 | 88.6 | 
7 |  | 7.52 | 7.40 | 7.24 | 4.22 | Cc1cccc(C)c1-c1cccc(COc2ccc(CCC(=O)O)cc2)c1C |  |  |  |  | 
8 |  | 5.00 |  | 6.28 | 4.04 | COc1ccc(-c2c(C)cccc2C)cc1COc1ccc(CCC(=O)O)cc1 |  |  |  |  | 
9 |  | 8.17 | 7.51 | 7.92 | 4.23 | Cc1cccc(Oc2cc(C)c(-c3cccc(COc4ccc(CCC(=O)O)c(F)c4)c3)c(C)c2)n1.Cl | 47.5 | -0.4 | 41.1 | 56.7 | 
10 |  |  |  |  |  | COc1ccc(Cl)cc1C(=O)NCCc1ccc(S(=O)(=O)NC(=O)NC2CCCCC2)cc1 [GLYBURIDE] |  |  |  |  | Activity (Rattus norvegicus [16]): Toxic; Activity (Rattus norvegicus [17]): Active; Activity (Rattus norvegicus [18]): Active; Activity (Rattus norvegicus [19]): Active; Activity (Rattus norvegicus [20]): Toxic
11 | 2 | 8.35 | 7.00 | 7.70 | 2.39 | CCS(=O)(=O)CCOc1cc(C)c(-c2cccc(CNc3ccc(CCC(=O)O)c(F)c3)c2)c(C)c1 | 45.7 | -1 | -0.9 | 79.8 | 
12 | 7 | 8.01 | 7.49 | 7.68 | 3.51 | Cc1cc(OCCCN2CCCC2=O)cc(C)c1-c1cccc(COc2ccc(CCC(=O)O)c(F)c2)c1 | 30.3 | 0.2 | 20.3 | 54.1 | microsomal CLint [21]: 5 µL/min/mg
13 | 6 | 8.38 | 7.60 | 7.82 | 3.02 | CCS(=O)(=O)CCOc1cc(C)c(-c2cccc(COc3ccc(CCC(=O)O)c(F)c3)c2)c(C)c1 | 32.5 | -1.1 | 17.7 | 79.8 | microsomal CLint [21]: 10 µL/min/mg
14 |  | 8.29 | 7.64 | 7.74 | 2.44 | Cc1cc(OC2CCS(=O)(=O)CC2)cc(C)c1-c1cccc(CNc2ccc(CCC(=O)O)c(F)c2)c1 | 60.7 | -0.5 | -0.7 | 78.8 | 
15 |  |  |  |  |  | CC(C)[C@H]1CC[C@H](C(=O)N[C@H](Cc2ccccc2)C(=O)O)CC1 |  |  |  |  | Activity (Rattus norvegicus [22]): Active; Activity (Rattus norvegicus [23]): Active; Activity (Rattus norvegicus [24]): Active
16 | 28 | 7.57 | 7.66 | 7.34 | 4.04 | Cc1cccc(C)c1-c1cccc(COc2ccc(CCC(=O)O)cc2)c1 |  |  |  |  | microsomal CLint [21]: 34 µL/min/mg
17 |  | 8.21 | 7.92 | 7.60 | 3.83 | COc1cc(C)c(-c2cccc(COc3ccc(CCC(=O)O)cc3)c2)c(C)c1 |  |  |  |  | 
18 |  | 8.00 | 7.89 | 7.64 | 3.89 | CCOCCOc1cc(C)c(-c2cccc(COc3ccc(CCC(=O)O)cc3)c2)c(C)c1 |  |  |  |  | 
19 |  | 8.17 | 7.64 | 7.70 | 4.1 | Cc1cc(OC2CCOCC2)cc(C)c1-c1cccc(COc2ccc(CCC(=O)O)c(F)c2)c1 | 38.1 | 0.9 | 42.8 | 60.3 | 
20 |  | 6.92 |  | 7.00 | 4.16 | COc1cc(COc2ccc(CCC(=O)O)c(F)c2)cc(-c2c(C)cccc2C)c1 |  |  |  |  | 
21 | 69 | 7.44 |  |  |  | Cc1cccc(C)c1-c1cccc(COc2ccc(CCC(=O)O)c(F)c2)c1 |  |  |  |  | microsomal CLint [21]: 39 µL/min/mg
22 |  | 8.17 | 7.85 | 7.82 | 5.08 | Cc1cc(OCc2ccccc2)cc(C)c1-c1cccc(COc2ccc(CCC(=O)O)cc2)c1 |  |  |  |  | 
